Laboratory results published in ChEMBL document CHEMBL5058577, “EUbOPEN Chemogenomics Library 2 (Multiplex)” (2022).

Test system: U2OS
Assay: Multiplex assay against U2OS
Assay type: toxicity, cell-based
Conditions: human
How it was run: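 Live cells carried four stains from seeding: Hoechst33342, BioTracker Green Microtubule Cytoskeleton Dye, MitoTracker Red and Annexin V Alexa Fluor 680. They were imaged on a CQ1 microscope at 37°C and 5% CO2 after compound addition. Using CellPathfinder machine-learning gating, cells were split into Hoechst high-intensity objects or normal cells, normal cells into healthy, pyknosed or fragmented nuclei, and pyknosed cells into mitotic or apoptotic; tubulin, mitochondrial-mass and membrane-permeability phenotypes are per cents of healthy-nucleus cells.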

[1] = 12 h, 1 µM, compound concentration 1 uM, replicate 1
[2] = 12 h, 1 µM, compound concentration 1 uM, replicate 2
[3] = 12 h, 10 µM, compound concentration 10 uM, replicate 1
[4] = 12 h, 10 µM, compound concentration 10 uM, replicate 2
[5] = 24 h, 1 µM, compound concentration 1 uM, replicate 1
[6] = 24 h, 1 µM, compound concentration 1 uM, replicate 2
[7] = 24 h, 10 µM, compound concentration 10 uM, replicate 1
[8] = 24 h, 10 µM, compound concentration 10 uM, replicate 2
[9] = 48 h, 1 µM, compound concentration 1 uM, replicate 1
[10] = 48 h, 1 µM, compound concentration 1 uM, replicate 2
[11] = 48 h, 10 µM, compound concentration 10 uM, replicate 1
[12] = 48 h, 10 µM, compound concentration 10 uM, replicate 2

## Cc1noc(-c2ccc(-c3ccc(CC(=O)O)cc3)cc2)c1NC(=O)O[C@H](C)c1ccccc1Cl
[1]
  Population Apoptotic (%): 95%
  Population Fragmented Nuclei (%): 21%
  Population Healthy Nuclei (%): 69%
  Population Hoechst High Intensity Objects (%): 4%
  Population Membrane Permeable-Phenotype (%): 7%
  Population Mitochondria Different-Phenotype (%): 5%
  Population Mitotic Cells (%): 5%
  Population Normal (%): 95%
  Population Pyknosed Nuclei (%): 9%
  Population Tubulin-Different-Phenotype (%): 4%
  Total Cell Count: 231
[2]
  Population Apoptotic (%): 85%
  Population Fragmented Nuclei (%): 19%
  Population Healthy Nuclei (%): 74%
  Population Hoechst High Intensity Objects (%): 0%
  Population Membrane Permeable-Phenotype (%): 2%
  Population Mitochondria Different-Phenotype (%): 2%
  Population Mitotic Cells (%): 14%
  Population Normal (%): 99%
  Population Pyknosed Nuclei (%): 7%
  Total Cell Count: 101
[3]
  Population Apoptotic (%): 78%
  Population Fragmented Nuclei (%): 29%
  Population Healthy Nuclei (%): 61%
  Population Hoechst High Intensity Objects (%): 2%
  Population Membrane Permeable-Phenotype (%): 11%
  Population Mitochondria Different-Phenotype (%): 4%
  Population Mitotic Cells (%): 21%
  Population Normal (%): 97%
  Population Pyknosed Nuclei (%): 9%
  Population Tubulin-Different-Phenotype (%): 6%
  Total Cell Count: 242
[4]
  Population Apoptotic (%): 71%
  Population Fragmented Nuclei (%): 11%
  Population Healthy Nuclei (%): 83%
  Population Membrane Permeable-Phenotype (%): 6%
  Population Mitochondria Different-Phenotype (%): 2%
  Population Mitotic Cells (%): 28%
  Population Pyknosed Nuclei (%): 5%
  Total Cell Count: 138
[5]
  Population Apoptotic (%): 96%
  Population Fragmented Nuclei (%): 19%
  Population Healthy Nuclei (%): 70%
  Population Hoechst High Intensity Objects (%): 2%
  Population Membrane Permeable-Phenotype (%): 5%
  Population Mitochondria Different-Phenotype (%): 4%
  Population Mitotic Cells (%): 3%
  Population Normal (%): 97%
  Population Pyknosed Nuclei (%): 9%
  Population Tubulin-Different-Phenotype (%): 3%
  Total Cell Count: 277
[6]
  Population Apoptotic (%): 77%
  Population Fragmented Nuclei (%): 15%
  Population Healthy Nuclei (%): 77%
  Population Hoechst High Intensity Objects (%): 0%
  Population Membrane Permeable-Phenotype (%): 4%
  Population Mitochondria Different-Phenotype (%): 3%
  Population Mitotic Cells (%): 22%
  Population Normal (%): 99%
  Population Pyknosed Nuclei (%): 7%
  Population Tubulin-Different-Phenotype (%): 6%
  Total Cell Count: 125
[7]
  Population Apoptotic (%): 92%
  Population Fragmented Nuclei (%): 24%
  Population Healthy Nuclei (%): 65%
  Population Hoechst High Intensity Objects (%): 1%
  Population Membrane Permeable-Phenotype (%): 11%
  Population Mitochondria Different-Phenotype (%): 2%
  Population Mitotic Cells (%): 7%
  Population Normal (%): 98%
  Population Pyknosed Nuclei (%): 10%
  Population Tubulin-Different-Phenotype (%): 5%
  Total Cell Count: 260
[8]
  Population Apoptotic (%): 90%
  Population Fragmented Nuclei (%): 12%
  Population Healthy Nuclei (%): 80%
  Population Hoechst High Intensity Objects (%): 2%
  Population Membrane Permeable-Phenotype (%): 7%
  Population Mitotic Cells (%): 9%
  Population Normal (%): 97%
  Population Pyknosed Nuclei (%): 7%
  Population Tubulin-Different-Phenotype (%): 4%
  Total Cell Count: 154
[9]
  Population Apoptotic (%): 97%
  Population Fragmented Nuclei (%): 15%
  Population Healthy Nuclei (%): 75%
  Population Hoechst High Intensity Objects (%): 1%
  Population Membrane Permeable-Phenotype (%): 6%
  Population Mitochondria Different-Phenotype (%): 3%
  Population Mitotic Cells (%): 2%
  Population Normal (%): 98%
  Population Pyknosed Nuclei (%): 9%
  Population Tubulin-Different-Phenotype (%): 3%
  Total Cell Count: 408
[10]
  Population Apoptotic (%): 86%
  Population Fragmented Nuclei (%): 18%
  Population Healthy Nuclei (%): 72%
  Population Hoechst High Intensity Objects (%): 0%
  Population Mitochondria Different-Phenotype (%): 4%
  Population Mitotic Cells (%): 13%
  Population Normal (%): 100%
  Population Pyknosed Nuclei (%): 8%
  Population Tubulin-Different-Phenotype (%): 4%
  Total Cell Count: 170
[11]
  Population Apoptotic (%): 92%
  Population Fragmented Nuclei (%): 19%
  Population Healthy Nuclei (%): 72%
  Population Hoechst High Intensity Objects (%): 3%
  Population Membrane Permeable-Phenotype (%): 7%
  Population Mitochondria Different-Phenotype (%): 3%
  Population Mitotic Cells (%): 7%
  Population Normal (%): 96%
  Population Pyknosed Nuclei (%): 8%
  Population Tubulin-Different-Phenotype (%): 5%
  Total Cell Count: 344
[12]
  Population Apoptotic (%): 85%
  Population Fragmented Nuclei (%): 9%
  Population Healthy Nuclei (%): 78%
  Population Hoechst High Intensity Objects (%): 4%
  Population Membrane Permeable-Phenotype (%): 6%
  Population Mitochondria Different-Phenotype (%): 2%
  Population Mitotic Cells (%): 14%
  Population Normal (%): 95%
  Population Pyknosed Nuclei (%): 11%
  Population Tubulin-Different-Phenotype (%): 4%
  Total Cell Count: 241
